In ChEMBL document CHEMBL5230171, “Expanding the structure-activity relationships of alkynyl diphenylurea scaffold as promising antibacterial agents” (RSC Med Chem, 2023) one finds Activity, MIC and Time data, which are given here for three compounds.

By MIC is commonly meant the lowest concentration that inhibits growth of the organism.

Activity calls are given as the source filed them. The rule behind the calls is not given here.

The test system of experiment [1] is Staphylococcus aureus. In words: Antibacterial activity against methicillin resistant Staphylococcus aureus NRS384 USA300 infected in Balb/c mouse model of skin infection assessed as healing administered topically twice daily for three consecutive days from day 4 to 6 and measured 24 hrs post last dose. In kind it is functional, organism-based. As to conditions: route top, time 4.0 day. Put shortly: (§1)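 Mice were anesthetized with 2,2,2-tribromoethanol and injected subcutaneously with 100 μL containing 2 × 10^9 CFU MRSA USA300 in 0.5% HPMC in saline. Topical treatment used a petroleum jelly vehicle, with a fusidic acid positive control. Lesions were photographed 24 h after the last dose. A ~1.5 cm2 skin patch (homogenized in 1 mL saline) and the spleen (in 0.5 mL) were serially diluted and plated on MSA at 37 °C overnight for CFU.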

Experiment [2] has as its system Staphylococcus aureus. In words: Antibacterial activity against methicillin resistant Staphylococcus aureus NRS384 USA300 infected in Balb/c mouse model of skin infection assessed as reduction in inflammation administered topically twice daily for three consecutive days from day 4 to 6 and measured 24 hrs post last dose. As to conditions: route top, time 4.0 day. Type of experiment: functional, organism-based. The method in brief:
as §1

In experiment [3] the test system is Staphylococcus aureus. Description: Antibacterial activity against methicillin resistant Staphylococcus aureus NRS384 USA300 infected in Balb/c mouse model of skin infection assessed as reduction in bacterial burden in skin lesions administered topically twice daily for three consecutive days from day 4 to 6 and measured 24 hrs post last dose. As to conditions: route top; time 4 day. Type of experiment: functional. Put shortly: as §1

Experiment [4] concerns Staphylococcus aureus. Description: Antibacterial activity against methicillin resistant Staphylococcus aureus NRS384 USA300 assessed as inhibition of bacterial growth incubated for 18 to 20 hrs by CLSI protocol based broth microdilution method. In kind it is functional. As to conditions: time 18-20 hrs. The method in brief:
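Broth microdilution against staphylococcal clinical isolates. Each strain was prepared as a 0.5 McFarland suspension and diluted in cation-adjusted Mueller Hinton broth to ~5 × 10^5 CFU mL−1. Serial dilutions of test agents in DMSO stock were incubated with the bacteria, and the MIC was recorded.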
On the technique in general: Broth dilution looks for growth in wells or tubes with falling amounts of substance.

Experiment [5] concerns Clostridioides difficile. In words: Antibacterial activity against Clostridioides difficile ATCC BAA 1870 assessed as inhibition of bacterial growth incubated for 18 to 20 hrs by CLSI protocol based broth microdilution method. In kind it is functional. As to conditions: time 18-20 hrs. The method in brief: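 C. difficile was diluted from a 0.5 McFarland suspension in BHI supplemented with hemin and vitamin K. It was incubated with serial dilutions of test agent in broth microdilution, and the MIC was recorded.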

Experiment [6] concerns Escherichia coli. Description: Antibacterial activity against Escherichia coli JW55031 assessed as inhibition of bacterial growth incubated for 18 to 20 hrs by CLSI protocol based broth microdilution method. As to conditions: time 18-20 hrs. In kind it is functional. Put shortly:
(§2)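 Staphylococcal and E. coli strains were diluted from a 0.5 McFarland suspension in cation-adjusted Mueller Hinton broth to ~5 × 10^5 CFU mL−1. They were incubated with serial dilutions of test agent in broth microdilution, and the MIC was recorded.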

In experiment [7] the test system is Staphylococcus aureus. In words: Antibacterial activity against methicillin resistant Staphylococcus aureus 123 assessed as inhibition of bacterial growth at 0.5 ug/ml incubated for 18 to 20 hrs by CLSI protocol based broth microdilution method. In kind it is functional, organism-based. To be noted: dose 0.5 µg/ml, time 18-20 hrs.
Experiment [8] has as its system Staphylococcus aureus. Description: Antibacterial activity against methicillin resistant Staphylococcus aureus 384 assessed as inhibition of bacterial growth at 0.5 ug/ml incubated for 18 to 20 hrs by CLSI protocol based broth microdilution method. In kind it is functional, organism-based. As to conditions: dose 0.5 µg/ml, time 18-20 hrs.
Experiment [9] deals with Staphylococcus aureus. In words: Antibacterial activity against methicillin resistant Staphylococcus aureus 119 assessed as inhibition of bacterial growth at 0.5 ug/ml incubated for 18 to 20 hrs by CLSI protocol based broth microdilution method. In kind it is functional, organism-based. To be noted: dose 0.5 µg/ml, time 18-20 hrs.
In experiment [10] the test system is Staphylococcus aureus. Description: Antibacterial activity against methicillin resistant Staphylococcus aureus 385 assessed as inhibition of bacterial growth at 0.5 ug/ml incubated for 18 to 20 hrs by CLSI protocol based broth microdilution method. Type of experiment: functional, organism-based. As to conditions: dose 0.5 µg/ml, time 18-20 hrs.
Experiment [11] has as its system Staphylococcus aureus. In words: Antibacterial activity against methicillin resistant Staphylococcus aureus 386 assessed as inhibition of bacterial growth at 0.5 ug/ml incubated for 18 to 20 hrs by CLSI protocol based broth microdilution method. In kind it is functional, organism-based. As to conditions: dose 0.5 µg/ml, time 18-20 hrs.
The test system of experiment [12] is Staphylococcus aureus. In words: Antibacterial activity against vancomycin resistant Staphylococcus aureus 10 assessed as inhibition of bacterial growth at 0.5 ug/ml incubated for 18 to 20 hrs by CLSI protocol based broth microdilution method. To be noted: dose 0.5 µg/ml, time 18-20 hrs. In kind it is functional, organism-based.
In experiment [13] the test system is Staphylococcus aureus. In words: Antibacterial activity against vancomycin resistant Staphylococcus aureus 12 assessed as inhibition of bacterial growth at 0.5 ug/ml incubated for 18 to 20 hrs by CLSI protocol based broth microdilution method. In kind it is functional, organism-based. To be noted: dose 0.5 µg/ml, time 18-20 hrs.
In experiment [14] the test system is Staphylococcus aureus. Description: Antibacterial activity against vancomycin resistant Staphylococcus aureus 9 assessed as inhibition of bacterial growth at 0.5 ug/ml incubated for 18 to 20 hrs by CLSI protocol based broth microdilution method. As to conditions: dose 0.5 µg/ml, time 18-20 hrs. In kind it is functional, organism-based.
Experiment [15] concerns Staphylococcus aureus. Description: Antibacterial activity against methicillin sensitive Staphylococcus aureus 107 assessed as inhibition of bacterial growth at 0.5 ug/ml incubated for 18 to 20 hrs by CLSI protocol based broth microdilution method. Type of experiment: functional, organism-based. As to conditions: dose 0.5 µg/ml, time 18-20 hrs. Put shortly: as §2
Experiment [16] deals with Staphylococcus aureus. In words: Antibacterial activity against methicillin sensitive Staphylococcus aureus 6538 assessed as inhibition of bacterial growth at 0.5 ug/ml incubated for 18 to 20 hrs by CLSI protocol based broth microdilution method. Type of experiment: functional, organism-based. As to conditions: dose 0.5 µg/ml, time 18-20 hrs. Put shortly:
as §2

Experiment [17] has as its system Staphylococcus aureus. In words: Post antibiotic effect against methicillin resistant Staphylococcus aureus NRS384 USA300 assessed as time required for 1 log10 increase in CFU at 5 times of MIC incubated for 2 hrs followed by replacement with drug free medium and measured after 18-24 hrs. In kind it is functional. Put shortly:
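MRSA USA300 at ~10^6 CFU mL−1 was exposed for 2 h to 5× MIC of test agent, with vancomycin or DMSO as controls. Drug was removed by 1:1000 dilution in fresh TSB. Cultures were incubated at 37 °C with 180 rpm shaking and sampled hourly for 8 h, with viable counts on MSA read after 18–24 h. PAE = T − C, where T and C are the times for a 1 log10 rise in the test and control cultures.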

`CC(=O)O[C@H]1C[C@@]2(C)[C@@H](C[C@@H](O)[C@H]3[C@@]4(C)CC[C@@H](O)[C@@H](C)[C@@H]4CC[C@@]32C)/C1=C(\CCC=C(C)C)C(=O)O` [FUSIDIC ACID]: the outcome in experiment [1] and in [2] was Active. The Activity in [3] is 1.5 log10CFU/ml.

For the compound `C/C(=N\NC(=N)N)c1ccc(NC(=O)Nc2ccc(C#CC3CC3)cc2)cc1`, the MIC in experiment [4], in [5] and in experiment [6] was at least 64 µg/mL in each case.

On to `CN[C@H](CC(C)C)C(=O)N[C@H]1C(=O)N[C@@H](CC(N)=O)C(=O)N[C@H]2C(=O)N[C@H]3C(=O)N[C@H](C(=O)N[C@H](C(=O)O)c4cc(O)cc(O)c4-c4cc3ccc4O)[C@H](O)c3ccc(c(Cl)c3)Oc3cc2cc(c3O[C@@H]2O[C@H](CO)[C@@H](O)[C@H](O)[C@H]2O[C@H]2C[C@](C)(N)[C@H](O)[C@H](C)O2)Oc2ccc(cc2Cl)[C@H]1O` [VANCOMYCIN], for which the outcome in [7], in [8], in [9], in experiment [10], in [11] and in experiment [12] was Active. For the same compound, the result in [13], in [14], in experiment [15] and in [16] was Active. In experiment [17], the Time was 4 h.
